The text below walks through data of ChEMBL document CHEMBL1134681, “Pseudoproline-containing analogues of morphiceptin and endomorphin-2: evidence for a cis Tyr-Pro amide bond in the bioactive conformation” (J Med Chem, 2001).

As usually defined, the pIC50 is the IC50 on a negative log10 scale, so that one unit is a factor of ten. A lower pIC50 goes with a high IC50. By pKi is commonly meant −log10 of the Ki, conventionally taken in molar units. Higher therefore signals a low Ki. As usually defined, the Inhibition is how much of the control response was suppressed. Lower therefore signals a weak effect.

Assay [1] is filed under the species Cavia porcellus. Kind of assay: In vitro inhibition of electrically evoked contractions of GPI (Guinea pig ileum). It counts as functional.
Assay [2] is filed under the species Mus musculus. Briefly: In vitro inhibition of electrically evoked contractions of MVD (Mouse vas deferens). Format: functional.
Assay [3] addresses Delta-type opioid receptor (Rattus norvegicus, UniProt P33533). Briefly: Binding affinity towards delta receptor in rat brain using [3H]DSLET. Format: tissue-based.
Assay [4] addresses T1, Mu-type opioid receptor (Rattus norvegicus, UniProt P33535). Briefly: (§1) Binding affinity towards mu receptor in rat brain using [3H]DAMGO. It counts as tissue-based.
For assay [5], the species on record is Cavia porcellus. Briefly: In vitro inhibition of electrically evoked contractions of GPI (Guinea pig ileum) relative to [Leu5]-enkephalin. It counts as functional.
The nature of assay [6]: Ratio of inhibition of electrically evoked contractions of mouse vas deferens and inhibition of electrically evoked contractions of guinea pig ileum; IC50 ratio. It counts as functional. Summed up: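 Ratio of normalized IC50 values from electrically stimulated mouse vas deferens versus guinea pig ileum.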
Assay [7] is filed under the species Mus musculus. Briefly: In vitro inhibition of electrically evoked contractions of MVD (Mouse vas deferens) relative to [Leu5]-enkephalin. It counts as functional.
For assay [8], the target named is T1, Mu-type opioid receptor. The assay is described as §1. Format: tissue-based. Summed up:
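Rat brain membranes; competitive displacement of [³H]DAMGO (0.72 nM; Kd 1.3 nM), incubated 2 h at 0 °C. IC50 taken from log dose–displacement curves, converted to Ki by Cheng–Prusoff.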
This is another data set of the same source.

Assay [9] is filed under the species Mus musculus. Briefly: in vitro inhibition of electrically evoked contractions of MVD (Mouse vas deferens). Format: functional.
Assay [10] is filed under the species Cavia porcellus. Briefly: in vitro inhibition of electrically evoked contractions of GPI (Guinea pig ileum). Format: functional.
The species entered for assay [11] is Cavia porcellus. Briefly: in vitro inhibition of electrically evoked contractions of GPI (Guinea pig ileum) relative to [Leu5]-enkephalin. It counts as functional. Summed up: (§2)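 Electrically stimulated isolated tissue (guinea pig ileum or mouse vas deferens), with inhibition of evoked contractions as read-out. […] IC50 values were taken from these curves and normalized to that standard by a published procedure.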

The species named for assay [12] is Mus musculus. Kind of assay: in vitro inhibition of electrically evoked contractions of MVD (Mouse vas deferens) relative to [Leu5]-enkephalin. It counts as functional. The method in brief:
as §2

The structures appear in SMILES notation. pIC50, pKi: −log10 of the molar value.

Delta-type opioid receptor, sequence (P33533 whole entry): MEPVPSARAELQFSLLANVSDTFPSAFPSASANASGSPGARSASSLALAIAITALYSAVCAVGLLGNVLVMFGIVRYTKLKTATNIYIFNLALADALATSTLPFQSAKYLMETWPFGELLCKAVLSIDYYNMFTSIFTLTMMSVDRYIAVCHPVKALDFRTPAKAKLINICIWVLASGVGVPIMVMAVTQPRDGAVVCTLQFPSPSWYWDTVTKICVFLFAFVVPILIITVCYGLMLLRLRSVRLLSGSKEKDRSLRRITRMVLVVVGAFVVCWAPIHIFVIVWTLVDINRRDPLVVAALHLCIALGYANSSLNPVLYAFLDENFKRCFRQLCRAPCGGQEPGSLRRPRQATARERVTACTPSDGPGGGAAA
T1 sequence (P33535 whole entry): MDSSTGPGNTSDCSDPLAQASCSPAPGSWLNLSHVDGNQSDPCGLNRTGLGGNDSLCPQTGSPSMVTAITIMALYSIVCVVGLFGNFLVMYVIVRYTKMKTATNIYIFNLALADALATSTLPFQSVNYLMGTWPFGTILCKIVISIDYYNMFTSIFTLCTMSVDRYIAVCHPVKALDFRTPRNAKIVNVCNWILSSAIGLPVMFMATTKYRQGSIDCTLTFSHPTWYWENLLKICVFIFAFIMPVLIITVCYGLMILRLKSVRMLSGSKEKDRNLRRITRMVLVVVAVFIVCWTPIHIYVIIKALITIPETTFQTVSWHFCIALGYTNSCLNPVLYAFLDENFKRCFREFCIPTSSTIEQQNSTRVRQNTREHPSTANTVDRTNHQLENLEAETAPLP

Consider `NC(=O)[C@@H]1CCCN1C(=O)[C@@H](Cc1ccccc1)NC(=O)[C@@H]1CSCN1C(=O)[C@@H](N)Cc1ccc(O)cc1` [listing 1 of 2 here], for which the negative logarithm of the IC50 (pIC50) in the assay filed under Cavia porcellus [1] was 7.13; in the assay listed under Mus musculus [2] it was 6.72. The pKi in assay [3] is 5.61; on Mu-type opioid receptor [4], 8.07.

Turning to `NC(=O)[C@@H]1CCCN1C(=O)[C@@H](Cc1ccccc1)NC(=O)[C@@H]1CSCN1C(=O)[C@@H](N)Cc1ccc(O)cc1` [listing 2 of 2 here], the Relative potency in the assay filed under Cavia porcellus [5] was found to be 3.3; in the assay listed under Mus musculus [7], 0.06. In addition, in assay [6], the Ratio is reported as 5.45.

With `CC1(C)SC[C@@H](C(=O)N[C@H](Cc2ccccc2)C(=O)N2CCC[C@H]2C(N)=O)N1C(=O)[C@@H](N)Cc1ccc(O)cc1` [listing 1 of 2 here], the pIC50 in the assay listed under Cavia porcellus [1] is 6.61; in the assay filed under Mus musculus [2], 5.85. Further, the results for the pKi (in [3]; at Mu-type opioid receptor [4]) were below 5.00 and 7.42, respectively.

In the case of `CC1(C)SC[C@@H](C(=O)N[C@H](Cc2ccccc2)C(=O)N2CCC[C@H]2C(N)=O)N1C(=O)[C@@H](N)Cc1ccc(O)cc1` [listing 2 of 2 here], the Relative potency in the assay listed under Cavia porcellus [5] was found to be 1; in the assay listed under Mus musculus [7], 0.00803.

As for `NC(=O)[C@@H]1CCCN1C(=O)[C@@H](Cc1ccccc1)NC(=O)[C@@H]1COCN1C(=O)[C@@H](N)Cc1ccc(O)cc1` [listing 1 of 2 here], the pIC50 in the assay filed under Cavia porcellus [1] is 6.33; in the assay filed under Mus musculus [2] it was 5.99. For the same molecule, the negative logarithm of the Ki (pKi) was below 5.00 in assay [3] and 7.23 on Mu-type opioid receptor [4].

Consider `NC(=O)[C@@H]1CCCN1C(=O)[C@@H](Cc1ccccc1)NC(=O)[C@@H]1COCN1C(=O)[C@@H](N)Cc1ccc(O)cc1` [listing 2 of 2 here], for which the Relative potency in the assay listed under Cavia porcellus [5] is given as 0.523; in the assay filed under Mus musculus [7] it was 0.0112.

For the molecule `CC1(C)OC[C@@H](C(=O)N[C@H](Cc2ccccc2)C(=O)N2CCC[C@H]2C(N)=O)N1C(=O)[C@@H](N)Cc1ccc(O)cc1` [listing 1 of 2 here], the pIC50 in the assay filed under Cavia porcellus [1] and in the assay filed under Mus musculus [2] was 6.07 in each case. The results for the pKi (in assay [3]; at Mu-type opioid receptor [4]) were below 5.00 and 7.02, respectively.

As to `CC1(C)OC[C@@H](C(=O)N[C@H](Cc2ccccc2)C(=O)N2CCC[C@H]2C(N)=O)N1C(=O)[C@@H](N)Cc1ccc(O)cc1` [listing 2 of 2 here], the Relative potency is reported as 0.286 in the assay listed under Cavia porcellus [5] and 0.0134 in the assay listed under Mus musculus [7]. The Ratio in assay [6] stood at 2.17.

For the molecule `NC(=O)[C@H](Cc1ccccc1)NC(=O)[C@H](Cc1ccccc1)NC(=O)[C@@H]1CSCN1C(=O)[C@@H](N)Cc1ccc(O)cc1` [listing 1 of 2 here], the pIC50 in the assay filed under Cavia porcellus [1] is 7.65; in the assay listed under Mus musculus [2], 6.86. Besides, the negative-log Ki (pKi) in assay [3] was 5.70; on Mu-type opioid receptor [4] it was 8.19.

Consider `NC(=O)[C@H](Cc1ccccc1)NC(=O)[C@H](Cc1ccccc1)NC(=O)[C@@H]1CSCN1C(=O)[C@@H](N)Cc1ccc(O)cc1` [listing 2 of 2 here], for which the Relative potency is on record as 11.1 in the assay filed under Cavia porcellus [5] and 0.0826 in the assay filed under Mus musculus [7]. The Ratio in [6] turned out to be 6.22.

Regarding `CC1(C)SC[C@@H](C(=O)N[C@@H](Cc2ccccc2)C(=O)N[C@@H](Cc2ccccc2)C(N)=O)N1C(=O)[C@@H](N)Cc1ccc(O)cc1` [listing 1 of 2 here], the pKi at Mu-type opioid receptor [8] is 7.30; in [3], below 5.00. The pIC50 in the assay filed under Cavia porcellus [1] was 6.30.

Regarding `CC1(C)SC[C@@H](C(=O)N[C@@H](Cc2ccccc2)C(=O)N[C@@H](Cc2ccccc2)C(N)=O)N1C(=O)[C@@H](N)Cc1ccc(O)cc1` [listing 2 of 2 here], in the assay listed under Cavia porcellus [5], the Relative potency was 0.49. This molecule also yielded an Inhibition in the assay listed under Mus musculus [7] of 26%.

As for `CC1(C)OC[C@@H](C(=O)N[C@@H](Cc2ccccc2)C(=O)N[C@@H](Cc2ccccc2)C(N)=O)N1C(=O)[C@@H](N)Cc1ccc(O)cc1` [listing 1 of 2 here], the values for the negative logarithm of the IC50 (pIC50) in the assay listed under Cavia porcellus [1] and in the assay listed under Mus musculus [2] were 6.52 and 6.22, respectively. In addition, the negative logarithm of the Ki (pKi) in assay [3] is below 5.00; on Mu-type opioid receptor [4], 7.33.

Take `CC1(C)OC[C@@H](C(=O)N[C@@H](Cc2ccccc2)C(=O)N[C@@H](Cc2ccccc2)C(N)=O)N1C(=O)[C@@H](N)Cc1ccc(O)cc1` [listing 2 of 2 here]: the Relative potency in the assay filed under Cavia porcellus [5] amounted to 0.807; in the assay listed under Mus musculus [7] it was 0.0188. In addition, the Ratio in assay [6] is 1.99.

With `NC(=O)[C@H](Cc1ccccc1)NC(=O)[C@H](Cc1ccccc1)NC(=O)[C@@H]1COCN1C(=O)[C@@H](N)Cc1ccc(O)cc1` [listing 1 of 2 here], the negative-log IC50 (pIC50) in the assay filed under Cavia porcellus [1] is 7.38; in the assay filed under Mus musculus [2], 6.82. Moreover, the pKi in assay [3] is below 5.40; at Mu-type opioid receptor [4] it was 8.10.

Take `NC(=O)[C@H](Cc1ccccc1)NC(=O)[C@H](Cc1ccccc1)NC(=O)[C@@H]1COCN1C(=O)[C@@H](N)Cc1ccc(O)cc1` [listing 2 of 2 here]: the Relative potency amounted to 5.9 in the assay listed under Cavia porcellus [5] and 0.0755 in the assay filed under Mus musculus [7]. Besides, the Ratio in assay [6] worked out at 3.62.

`NC(=O)[C@@H]1CCCN1C(=O)C(Cc1ccccc1)NC(=O)[C@H]1CCCN1C(=O)[C@@H](N)Cc1ccc(O)cc1` (stereo in doubt) [listing 1 of 2 here]: the pIC50 is 6.23 in the assay listed under Mus musculus [9] and 6.96 in the assay filed under Cavia porcellus [10]. This molecule also showed a pKi in assay [3] below 5.00.

On to `NC(=O)[C@@H]1CCCN1C(=O)C(Cc1ccccc1)NC(=O)[C@H]1CCCN1C(=O)[C@@H](N)Cc1ccc(O)cc1` (stereo in doubt) [listing 2 of 2 here], for which the Relative potency in the assay filed under Cavia porcellus [11] was found to be 2.26; in the assay listed under Mus musculus [12], 0.0192.

For `NC(=O)[C@H](Cc1ccccc1)NC(=O)[C@H](Cc1ccccc1)NC(=O)[C@@H]1CCCN1C(=O)[C@@H](N)Cc1ccc(O)cc1` [ENDOMORPHIN 2], the pIC50 was 7.82 in the assay filed under Mus musculus [9] and 8.11 in the assay listed under Cavia porcellus [10].

In the case of `CC(C)C[C@H](NC(=O)[C@H](Cc1ccccc1)NC(=O)CNC(=O)CNC(=O)[C@@H](N)Cc1ccc(O)cc1)C(N)=O` [[LEU5]ENKEPHALIN], the values for the negative logarithm of the IC50 (pIC50) in the assay filed under Mus musculus [9] and in the assay filed under Cavia porcellus [10] were 7.94 and 6.61, respectively.
